# Assay results as given in the RNAGym collection of RNA variant scans (doi:10.1126/science.aae0568).
# This sample holds only a part of the variants without activity.
# B1: tRNA (parent)
# chain: GUUCCGUUGGCGUAAUGGUAACGCGUCUCCCUCCUAAGGAGAAGACUGCGGGUUCGAGUCCCGUACGGAACG
# Variants of: B1
# Test: yeast fitness relative to wild type (ratio to wild type); higher = fitter; tRNA-Arg(CCU), competitive growth, 37 C, YPD
# Outline: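 Start and end populations of a pooled competition were compared by 100-nucleotide paired-end sequencing of gene amplicons. The Saccharomyces cerevisiae strains carried tRNA-Arg(CCU) gene variants at the native genomic locus, synthesised with a 3% per-site mutation rate at 69 sites, and competed in YPD at 37°C for 24 hours in six parallel replicates. Darwinian fitness relative to wild type was based on the change in genotype frequencies. Genotypes required ≥ 100 starting reads, and estimates < 0.5 were set to 0.5.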
row,Variant,yeast fitness
1,A14U U35C A37U,≤ 0.5
2,A15C U59A A69C,≤ 0.5
3,A15C G44C,0.684
4,A15G C22U,0.871
5,A15C A36G G56A C61U,≤ 0.5
6,A15C U16A A45U G48C C61U,≤ 0.5
7,A14U U32C A40C G67A,0.529
8,A15C U16C C34G C46A C61U C66G,≤ 0.5
9,A15C U19C A21G C34U,≤ 0.5
10,A15G A37U A43C,0.518
11,A14U U54C C62U G68C,≤ 0.5
12,A15C U26G U28C A37G G41A C49G C62U,≤ 0.5
13,A15G A42C,0.863
14,A14U U16A C33G,≤ 0.5
15,A15G A21G C29G A42G C55A,≤ 0.5
16,A15G C24U C29U C30G U35G A70G,≤ 0.5
17,A15G A20C C24G,0.626
18,A15C A36U C55A A65U,≤ 0.5
19,A15C C27A U32G,0.709
20,A15C G17A G38C,≤ 0.5
21,A15G C24A G63A,≤ 0.5
22,A15C C30G U32C C34U C66U A70C,≤ 0.5
23,A15C A20C A65U,≤ 0.5
24,A15G A37G,0.795

row,Variant,yeast fitness
1,A15G A37C,0.666
2,A14U U26A C55G A65C,≤ 0.5
3,A15C C33A,0.578
4,A14U G48A A70U,0.661
5,A15C A42G C49A G56C G67U,≤ 0.5
6,A15C A36C G48A,0.516
7,A15G A40C G50A,≤ 0.5
8,A15C U19C A65C,0.628
9,A14U U35C C66G,≤ 0.5
10,A14U G48C,0.714
11,A15C A42G C49A,0.605
12,A15C U16C A37C G50A U53A C61U,0.58
13,A14U U19A C24G U54A,≤ 0.5
14,A15G A43U A57C,0.559
15,A15C A21G,0.58
16,A15C G17C C31A G44C,≤ 0.5
17,A15G,0.987
18,A15C,0.904
19,A15G A37C G50C,0.601
20,A14U U16A C31G U47C G68C,≤ 0.5
21,A15C G18A C24A C34U C46G,≤ 0.5
22,A15C G25A,1.02
23,A15C C60U C66A,≤ 0.5
24,A15C G39A C46U,0.55

row,Variant,yeast fitness
1,A15G A45U G48A,0.636
2,A14U U26A C66A,≤ 0.5
3,A15C C33U U47G C49U G52C,≤ 0.5
4,A15C C49U U54C C55G U64C,≤ 0.5
5,A15C C24G C34U A43G,≤ 0.5
6,A15G A20C C34A,≤ 0.5
7,A15C C27G G39C U47A,0.689
8,A15G C24U C34U C61U,≤ 0.5
9,A15G A57C C62A,≤ 0.5
10,A14U U16A A65U,0.626
11,A15G A42G G48A,0.774
12,A15C A43C G58A,≤ 0.5
13,A14U U35C C55G C61G C66U,≤ 0.5
14,A15C C30U G67A,≤ 0.5
15,A15C U19C C62A,0.536
16,A15C C33U U47G C49U G52C G68A,≤ 0.5
17,A15G A21C U32C U64A,≤ 0.5
18,A15G A21G G52C C62A,0.616
19,A15C A21U G23A,≤ 0.5
20,A15C A40C U54C,≤ 0.5
21,A15C C29A C60G G68A,0.609
22,A15C C46U U64C A70G,≤ 0.5
23,A15C C29A G41A A43C,≤ 0.5
24,A15C C29U G39C A42U G50U G51C A65U,0.527

row,Variant,yeast fitness
1,A14U U28A C46G,≤ 0.5
2,A15C G56C U59C,≤ 0.5
3,A15C C27U A42C,≤ 0.5
4,A15G A21U A37C G39C A57U C62U,≤ 0.5
5,A14U U47A G56A,≤ 0.5
6,A15G A36C G50A,≤ 0.5
7,A15C C31U G48C A65C,≤ 0.5
8,A14U U35C C55A C60A,≤ 0.5
9,A15C C31U G38A G56C A70U,0.581
10,A15C G39A A65G A70U,≤ 0.5
11,A15C C31U U32C,0.5
12,A15C A65G,0.829
13,A15G A21U A36U C49U G52C C62A G67A,≤ 0.5
14,A15C G17A C22U G23C G51A A69C,0.567
15,A15G C24G C29U,≤ 0.5
16,A15C U19A G39A,0.519
17,A15C G52C U64A,≤ 0.5
18,A15C U16C A36U A65C,≤ 0.5
19,A15C A20C C33U C34U C61G,≤ 0.5
20,A15C C31A C34A,≤ 0.5
21,A15C C22U G38A C55G,≤ 0.5
22,A15G C24U C29U C30G U35G A43U,≤ 0.5
23,A15G A36U C55U A65U,≤ 0.5
24,A15C G17A A57G A65G,≤ 0.5

row,Variant,yeast fitness
1,A15C C22G A43C,≤ 0.5
2,A15G C24G U26A,0.656
3,A15C G17A A42U,≤ 0.5
4,A15G C24G G52A C66G G67A,≤ 0.5
5,A14U U16C A21G C24U C46G C62U,≤ 0.5
6,A15C G18A,0.74
7,A15G A20U C34A C60A A70C,≤ 0.5
8,A15C U19C A37C G51A G67C,≤ 0.5
9,A15C C31U G63A,≤ 0.5
10,A15C A43U C46A,0.502
11,A14U U16G U19A G56A G67A,≤ 0.5
12,A15G A20G C31U,0.59
13,A15C A43U C49G,0.515
14,A15G A20C C29G G67A,≤ 0.5
15,A15C A37C U59C,0.814
16,A15C C31A A37U,≤ 0.5
17,A15C G63A,0.61
18,A15C G63C,0.616
19,A15C G67A,0.698
20,A15C G17A C29A C30U C62G U64A,≤ 0.5
21,A15C C31G C33G C55U,≤ 0.5
22,A15G A65C,0.867
23,A14U U59A G67A,0.578
24,A15C C49A G67C,≤ 0.5

row,Variant,yeast fitness
1,A15C G17C A36C G38C G48A,≤ 0.5
2,A15C A69G,0.877
3,A15C A36U C49U A65C,≤ 0.5
4,A15C C27G,0.571
5,A15C C24G A69U,0.533
6,A15C G56A C61U C66U,≤ 0.5
7,A15C U64C,0.956
8,A15C U64A,0.74
9,A15C C46U,0.939
10,A15C C46A,0.86
11,A15C U16C A43U A70G,0.532
12,A15C C24A,≤ 0.5
13,A15C C24U,0.601
14,A15C C60A A70U,0.555
15,A14U U35C U53G C66G,≤ 0.5
16,A15C C31A G50A,≤ 0.5
17,A15G A21C G39C A45G U53C,≤ 0.5
18,A15C A20C A21U C30U A40U,≤ 0.5
19,A15C G17A A36G G38C U59C,≤ 0.5
20,A15C A20G A65U A69G,≤ 0.5
21,A15C U16C A37C C60A,≤ 0.5
22,A15G A21C C34U C61U,≤ 0.5
23,A15G A20U C34A,≤ 0.5
24,A15C U16A G50A,≤ 0.5

row,Variant,yeast fitness
1,A15C G25C C29U U35C A43U A70U,≤ 0.5
2,A15C C29G G44C A45U U47A,≤ 0.5
3,A15G C24G U26A G52A G67A G68C,0.561
4,A15C C49G C55G,0.668
5,A15G A20U C60G,0.542
6,A15G A65G A70C,0.714
7,A15C A36C G38C G52A,≤ 0.5
8,A15C U35G,0.621
9,A15C A40U A70U,0.563
10,A14U U26A C33A G63A,≤ 0.5
11,A15C U16C A43C,≤ 0.5
12,A15C G17A A45C,≤ 0.5
13,A15G A21C A65U,0.641
14,A15G A21G A42C C46A,≤ 0.5
15,A15G A20U U26C C29G U32A,0.591
16,A15G C22G U35C A43U,0.556
17,A15C U16C,0.678
18,A15C U16A,0.628
19,A14U U28A C33U,0.714
20,A15G A21C C24U,≤ 0.5
21,A14U U26C C31U G68A,≤ 0.5
22,A15C A20G C33A A36C U47A,≤ 0.5
23,A15C C30A A42C G56A A57U,0.578
